Source: paper PMC6072465 (MedChemComm, 2017)

Assays:
[1] = test system: HCT116 (human colon carcinoma) cancer cells; experiment: Oxygen consumption, Seahorse XF-96 Analyzer; assay type: cell-based; details: incubation for 24 hours
Outline: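 HCT116 cells grown in DMEM with 10% heat-inactivated FCS and penicillin/streptomycin at 37 °C, 5% CO2. About 15 000 cells/well adhered overnight, then were exposed to test compounds for 24 h. Cells were washed and held 1 h at 37 °C without CO2 in unbuffered DMEM (5 mM glucose, 2 mM glutamine, pH 7.4). Basal OCR was read, then sequential oligomycin, CCCP, and rotenone/antimycin A. Rates normalized to total well protein.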

HCT116 cells = experiment: Cytochrome c release from mitochondria to cytosol; assay type: cell-based, human; details: concentration 3.5 μM
[2] = test system: caspase-3 in TET21N cells; experiment: Caspase-3 activity with fluorogenic substrate DEVD-AMC, TET21N cells; assay type: cell-based, human; details: compared with betulinic acid
[3] = test system: caspase-3 in HCT116 cells; experiment: Caspase-3 activity with fluorogenic substrate DEVD-AMC, HCT116 cells; assay type: cell-based, human; details: compared with betulinic acid

SMILES: C=C(C)[C@@H]1CC[C@]2(C(=O)O)CC[C@]3(C)[C@H](CC[C@@H]4[C@@]5(C)CC[C@H](O)C(C)(C)[C@@H]5CC[C@]43C)[C@@H]12 [BA, betulinic acid, reference compound]
- effect on mitochondrial respiration (oxygen consumption) [1]: ineffective
- release of cytochrome c from the mitochondria to the cytosol (HCT116 cells): failed to trigger the release of cytochrome c

SMILES: C=C(C)[C@@H]1CC[C@]2(C(=O)OCCOCCOCC[P+](c3ccccc3)(c3ccccc3)c3ccccc3)CC[C@]3(C)[C@H](CC[C@@H]4[C@@]5(C)CC[C@H](OC(C)=O)C(C)(C)[C@@H]5CC[C@]43C)[C@@H]12.[Br-] [compound 7, 8′-(Triphenylphosphonio-3′,6′-dioxaoctan-1′-yl)-3β-acetoxylup-20(29)-en-28-oate bromide]
- effect on mitochondrial respiration (oxygen consumption) [1]: suppressed respiration in a concentration-dependent manner

SMILES: C=C(C)[C@@H]1CC[C@]2(C(=O)OCCOCCOCC[P+](c3ccccc3)(c3ccccc3)c3ccccc3)CC[C@]3(C)[C@H](CC[C@@H]4[C@@]5(C)CC[C@H](O)C(C)(C)[C@@H]5CC[C@]43C)[C@@H]12.[Br-] [compound 9, 9′-(Triphenylphosphonio-3′,6′-dioxaoctan-1′-yl)-3β-hydroxylup-20(29)-en-28-oate bromide]
- effect on mitochondrial respiration (oxygen consumption) [1]: suppressed respiration in a concentration-dependent manner
- activation of caspase-3 [2]: considerably surpassed betulinic acid in the caspase-3 activation
- activation of caspase-3 [3]: considerably surpassed betulinic acid in the caspase-3 activation
